# Screening data: PubChem, several laboratories
# Hck Nef HTS: inhibitors of human Hck kinase activated by Nef; P08631; Recombinant Hck-YEEI plus Nef, Z-Lyte FRET kinase assay; inhibition, % at 20 µM; 220,000 tested, 0.68% active; AID 463187;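 active = Hck-Nef kinase inhibition above about 50%, limit read from the data; inactive = inhibition below that limit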;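 note: 0% = DMSO with Hck plus Nef and 100% = Hck alone without Nef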
# Runt-SMMHC FRET: Runt domain-CBFb-SMMHC interaction inhibition; inhibition, % at 20 µM; Cerulean-Runt/Venus-CBFb-SMMHC FRET ratio 530/480, 1 h; 220,000 tested, 0.74% active; Q01196+Q13951;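 active = mean inhibition across duplicate retests at 20 µM reaching about 50%, limit read from the data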;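 note: 0% = DMSO wells and 100% = wells with excess untagged CBFb-SMMHC; inhibitors lower the FRET ratio by blocking Runt binding to CBFb-SMMHC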
# Target sequence (Q01196 whole entry, looked up, the tested form may be a part): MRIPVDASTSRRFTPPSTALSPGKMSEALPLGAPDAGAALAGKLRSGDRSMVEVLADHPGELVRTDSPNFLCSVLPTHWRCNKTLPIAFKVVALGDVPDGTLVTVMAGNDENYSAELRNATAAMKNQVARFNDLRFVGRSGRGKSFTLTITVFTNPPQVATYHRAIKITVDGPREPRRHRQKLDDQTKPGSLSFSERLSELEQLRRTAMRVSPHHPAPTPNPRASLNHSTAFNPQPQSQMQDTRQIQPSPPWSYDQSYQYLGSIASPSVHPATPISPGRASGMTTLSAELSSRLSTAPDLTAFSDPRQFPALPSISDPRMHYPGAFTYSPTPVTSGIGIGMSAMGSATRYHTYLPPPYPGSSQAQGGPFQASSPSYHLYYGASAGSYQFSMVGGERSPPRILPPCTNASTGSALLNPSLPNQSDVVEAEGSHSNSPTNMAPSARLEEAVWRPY
# Target sequence (Q13951 whole entry, looked up, the tested form may be a part): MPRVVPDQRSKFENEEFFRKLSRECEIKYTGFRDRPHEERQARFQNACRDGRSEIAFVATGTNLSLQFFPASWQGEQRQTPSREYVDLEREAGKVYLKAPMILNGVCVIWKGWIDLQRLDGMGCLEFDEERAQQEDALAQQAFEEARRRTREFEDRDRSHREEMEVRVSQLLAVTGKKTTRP
# RanGTP-Impb inh: inhibitors of RanGTP-importin-beta interaction, primary screen, biochemical, FRET, CFP-Ran, YFP-importin-beta, homogeneous; 300,000 tested, 1.1% active; inhibition, % (no concentration beside the values); cell-free CFP-Ran/YFP-importin-beta FRET ratio; AID 2216;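 active = more than half of the replicate wells show a fall in the fluorescence ratio signal beyond about 16%, limit read from the data, passing the limit was not always enough; inconclusive = exactly half of the replicate wells pass the set limit; inactive = fewer than half of replicates pass the limit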;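 note: 0% = DMSO wells and 100% = Ran loaded with GDP instead of GTP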
# Runt-CBFb FRET: inhibitors of human RUNX1 Runt domain binding to CBFb; Q01196+Q13951; Cerulean-Runt/Venus-CBFb FRET ratio 530/480, 1 h; inhibition, % at 20 µM; 220,000 tested, 0.46% active;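 active = inhibition over about 50% at 20 µM in the single-dose screen, limit read from the data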;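 note: 0% = DMSO wells and 100% = excess unlabeled CBFb competitor control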
#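 test system = Cerulean-Runt domain fusion protein, energy donor | probe or stimulus = Venus-CBFb binding partner, 100 nM | incubation = two 1 h room-temperature incubations shielded from light | detection = fluorescence energy transfer, 422 nm excitation, 530/480 nm emission | measure = loss of energy transfer signal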
# PfM18AAP inh-1: PfM18AAP enzyme inhibition; inhibition, % at 7.35 µM; AID 1822; recombinant PfM18AAP, H-Glu-NHMec fluorogenic cleavage; 290,000 tested, 1.2% active;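 active = inhibition above the campaign mean inhibition over all tested compounds plus 3 SD, cut at about 28% in these data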;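 note: 0% = plate median of test compound wells and 100% = 2 mM ZnCl2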
# RBBP9 inhibitor: inhibitors of human serine hydrolase RBBP9. O75884. inhibition, % at 7.94 µM. AID 1515. 220,000 tested, 0.2% active. recombinant RBBP9, FP-Rh probe fluorescence polarization;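 active = inhibition above the campaign mean of all tested compounds plus 3 SD, cut at about 14% in these data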;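 note: plate controls were DMSO wells with RBBP9 for no effect and wells lacking RBBP9 protein for full effect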
#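 Measured by – fluorescence polarization · Test system – RBBP9 protein · Input – 2.5 µM RBBP9 dispensing solution, before mixing · Measure – percent inhibition from mP, scaled between DMSO and no-protein wells · Benchmarks – DMSO-treated enzyme wells and wells lacking RBBP9 · Times – preincubation 30 min plus labeling 45 min at 25 °C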
# PfM18AAP inh-2: PfM18AAP inhibition, confirmation; 2,400 tested, 28% active; shares compounds with PfM18AAP inh-1; inhibition, % at 7.35 µM; recombinant PfM18AAP, H-Glu-NHMec fluorogenic cleavage;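 active = mean inhibition over replicate wells above the hit cutoff set for the earlier primary screen, cut at about 29% in these data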;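 note: 0% = median of test compound wells and 100% = 2 mM ZnCl2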
# CTSL1 counter: Cathepsin L (human) inhibition, confirmation | shares compounds with PfM18AAP inh-1 | purified cathepsin L1, Z-Leu-Arg-MCA fluorescence | inhibition, % at 5.96 µM | 2,400 tested, under 10 active;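 active = average inhibition across replicates above the hit cutoff set in the earlier primary screen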;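 note: 0% = median of test compound wells and 100% = Z-Phe-Ala-diazomethylketone 1 µM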
# The depositor's hits bear a star; ? = inconclusive; nt = no result shown. An excerpt weighted towards active compounds, which were near 2.9% of everything screened.
SMILES,Hck Nef HTS,Runt-SMMHC FRET,RanGTP-Impb inh,Runt-CBFb FRET,PfM18AAP inh-1,RBBP9 inhibitor,PfM18AAP inh-2,CTSL1 counter
Cc1cc(C)cc(C(=O)n2cnnc2N)c1,-5,5,3,-2,48*,-2,59*,5
COc1ccccc1N1CCN(S(=O)(=O)c2cn(C)nc2C)CC1,nt,nt,?,nt,1,nt,nt,nt
Cc1ccc(NCC(=O)N/N=C/c2cccc(Oc3ccccc3)c2)cc1,3,0,1,2,6,-7,nt,nt
Cc1ccc2[nH]c(CNC(=O)C3CCCCC3)cc2c1,nt,nt,?,nt,13,nt,nt,nt
S=C(Nc1ccccc1)Nn1cnnc1,9,3,5,36,65*,-2,61*,5
Cc1cc(N/N=C/c2ccc(O)c(C)c2O)nc(-c2ccccc2O)n1,1,-6,1,-3,44*,-9,38*,4
Cc1ccc(S(=O)(=O)NCC(C)n2nc(C)nc2C)cc1 (stereo unspecified),nt,nt,-3,nt,-2,nt,nt,nt
CCOC(=O)c1c(C)nsc1NC(=O)c1ccco1,nt,nt,4,nt,5,nt,nt,nt
COc1ccc(-c2nc(N/N=C(\C)c3ccc(O)cc3)c3ccccc3n2)cc1,5,-35,-5,-7,63*,-24,-62,3
Cc1ccc(-n2nc3c(=O)n(CCCC(=O)NCc4ccccc4Cl)nc(C)c3c2C)cc1,nt,nt,0,nt,4,nt,nt,nt
Cc1[nH]c2ccccc2c1CCO,-1,-2,6,43,-15,0,nt,nt
CCOc1ccccc1NC(=O)N1CCCC(c2nc(-c3ccc(C)o3)no2)C1 (stereo unspecified),24,4,-3,-4,6,-7,nt,nt
CC(=O)NNc1cccc(Cl)n1,-1,0,1,1,0,-8,nt,nt
Cc1nnc(N/N=C\c2ccc(-c3ccccc3[N+](=O)[O-])o2)n1N,10,26,0,27,43*,0,-19,0
N#Cc1c(/N=C/c2cccs2)sc2c1CCCCC2,0,-2,-8,9,34*,3,-23,7
COc1ccccc1N1CCN(Cc2cc3c(cc2[N+](=O)[O-])OCO3)CC1,nt,nt,-3,nt,32*,nt,-25,4
Cc1ccc(C)c(S(=O)(=O)NNC(=O)c2sc(NS(=O)(=O)c3ccccc3)nc2C)c1,nt,nt,-6,nt,36*,nt,-10,-1
CCn1nc(NC(=O)CC(C)C)c2cc3cccc(C)c3nc21,nt,nt,?,nt,8,nt,nt,nt
COc1ccc(C(C)C)cc1S(=O)(=O)Nc1ccncc1,17,2,-4,-2,37*,5,-58,-2
CCCN1CCN(CCCNC(=O)c2ccc(CS(=O)c3ccc(OC)cc3)o2)CC1 (stereo unspecified),nt,nt,3,nt,2,nt,nt,nt
S=C(N/N=C/c1ccc(Br)cc1)N1CCCCC1,nt,nt,3,nt,14,nt,nt,nt
CC(C)CNC(=O)NC1(C(F)(F)F)Oc2ccccc2O1,19,1,-1,2,41*,4,-22,1
Cc1ccc2nc3c(c(Nc4ccc(O)cc4)c2c1)CCC3,nt,nt,-3,nt,33*,nt,10,-1
Cc1cccc(NC(=S)Nn2cnnc2)c1C,25,-7,3,5,72*,-5,69*,0
CCOc1cccc2cc(-c3nnc(NCc4ccco4)s3)c(=O)oc12,6,-218,1,-69,32*,0,-14,2
SMILES,Hck Nef HTS,Runt-SMMHC FRET,RanGTP-Impb inh,Runt-CBFb FRET,PfM18AAP inh-1,RBBP9 inhibitor,PfM18AAP inh-2,CTSL1 counter
Cc1c(C(=O)O)cccc1-c1ccc(/C=N/n2cnnc2)o1,nt,nt,?,nt,35*,nt,-1,-3
CCOC(=O)c1c(N)sc2c1C1CCN2CC1,0,0,4,1,50*,-1,10,3
COc1ccc(CN(C(=O)c2ccco2)c2ccc(Br)cc2)cc1OC,0,-44,0,-1,13,-7,nt,nt
COc1cccc(/C=N/Nc2ccc([N+](=O)[O-])cn2)c1O,nt,nt,4,nt,14,nt,nt,nt
CCc1nnc(N/N=C/c2cc(C)c(C)cc2C)n1N,nt,nt,-2,nt,40*,nt,-20,2
COc1ccc(CCN2CC(C(=O)N(C)CCc3cn[nH]c3)CCC2=O)cc1 (stereo unspecified),nt,nt,-2,nt,2,nt,nt,nt
CN1CCc2c(OCC(=O)NC3CCCCC3)cccc2C1=O,nt,nt,-3,nt,-3,nt,nt,nt
Cc1ccc(/C(O)=C/c2nc3cc(C)ccc3oc2=O)cc1,-13,-14,0,12,39*,2,-36,-10
CNc1nc(NN)nc(Nc2ccccc2)n1,nt,nt,1,nt,33*,nt,4,1
S=c1[nH]nc(Cc2n[nH]c(=S)n2-c2ccccc2)n1-c1ccccc1,nt,nt,-5,nt,35*,nt,2,3
O=c1c(-n2cncn2)c[nH]n1-c1cccc(Cl)n1,14,-2,3,-1,67*,-6,-14,-7
